Results published in ChEMBL document CHEMBL1153796, “Isoprenylated chromone derivatives from the plant endophytic fungus Pestalotiopsis fici” (J Nat Prod, 2009).

Legend:
MCF7 = test: Cytotoxicity against human MCF7 cells after 48 hrs by MTT assay; type: functional, cell-based; conditions: MCF7, 48 h
[1] = system: Human immunodeficiency virus 1; test: Antiviral activity against HIV1 infected human C8166 cells assessed as inhibition of viral replication after 4 days by p24 antigen capture ELISA; type: functional, organism-based; conditions: Human immunodeficiency virus 1, C8166, 96 h
HeLa = test: Cytotoxicity against human HeLa cells after 48 hrs by MTT assay; type: functional, cell-based
Outline: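 Cells plated at 10^4/well and allowed to attach overnight. Exposed to compound dilutions from DMSO stock (vehicle 0.2% DMSO) for 4 h at 37 °C, then grown 48 h in fresh DMEM. MTT at 0.5 mg/mL added for 3 h, formazan dissolved in DMSO, absorbance at 540 nm; 5-fluorouracil as positive control.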

C8166 = test: Cytotoxicity against human C8166 cells after 4 days by MTT assay; type: cell-based; conditions: C8166, 96 h
Outline: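 C8166 cells seeded at 3 × 10^4/well with various compound concentrations in triplicate, 37 °C, 5% CO2, run alongside the HIV-1 assay.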

| Structure (SMILES) | IC50 (MCF7) [µM] | EC50 [1] [µM] | IC50 (HeLa) [µM] | CC50 (C8166) [µM] |
| --- | --- | --- | --- | --- |
| CC(C)=CC=C1C2=C(C[C@H](O)[C@@H]1O)C(=O)CC(C)(C)O2 (mixture of isomers) | > 144 | 89.2 | > 144 | – |
| O=c1[nH]cc(F)c(=O)[nH]1 [FLUOROURACIL] | – | – | 10 | – |
| CC(C)=CC[C@]12O[C@H]1[C@@H](O)CC1=C2OC(C)(C)CC1=O [PESTALOFICIOL F] | > 144 | > 100 | > 144 | – |
| CC1(C)CC(=O)C2=C(O1)C1=C[C@@H](C(C)(C)O)O[C@H]1[C@@H](O)C2 [PESTALOFICIOL I] | 136 | > 100 | > 136 | – |
| CC(C)=CCc1cc(O)cc2c1OC(C)(C)CC2=O [PESTALOFICIOL J] | > 154 | 8 | 21.2 | > 100 |
| CC(=O)OC1=CC(C)(C)Oc2c(CC=C(C)C)cc(O)cc21 [PESTALOFICIOL K] | > 132 | 78.2 | 99.3 | – |
| COC(=O)c1cc(OC)cc(O)c1C(=O)c1c(O)cc(C)c(C2=CC(C)(C)Oc3c(CC=C(C)C)cc(O)cc32)c1O [PESTALOFICIOL L] | 17.4 | > 100 | 8.7 | – |
